Experimental data reported in ChEMBL document CHEMBL1124493, “Synthesis and tumor uptake of 5-82Br- and 5-131I-labeled 5-halo-1-(2-fluoro-2-deoxy-beta-D-ribofuranosyl)uracils” (J Med Chem, 1989).

Assays:
[1] = test system: Mus musculus; experiment: Biodistribution of intravenously injected [131I]-labeled compound in skin of BDF1 female mice bearing subcutaneous Lewis lung carcinoma after 24 hours; format: ADME, organism-based, Zone of skin; details: in vivo, iv
In short: (§1)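 Female BDF1 mice with subcutaneous Lewis lung carcinoma given i.v. 0.5-1.8 μg of 131I-labeled nucleoside (55-110 kBq). Killed at set times. Tissues weighed wet and γ-counted. Radioactivity expressed as percent injected dose per gram wet tissue, mean ± SD of six animals.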

[2] = species on record: Mus musculus; experiment: Urinary [131I]5-iodouracil observed in BDF1 female mice bearing lewis lung tumor after 24 hr of injected [131I]-compound; format: functional, tissue-based; details: Urine
[3] = test system: Mus musculus; experiment: Biodistribution of intravenously injected [131I]-labeled compound in lung of BDF1 female mice bearing subcutaneous Lewis lung carcinoma after 24 hours; format: ADME, organism-based; details: in vivo, iv
In short: (§2)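 Female BDF1 mice bearing subcutaneous Lewis lung carcinoma received a single intravenous dose of 0.5-1.8 μg of the 131I-labeled nucleoside (55-110 kBq). They were sacrificed at set times, and tissues were weighed wet and γ-counted. Activity is expressed as percent of injected dose per gram of wet tissue, given as mean ± standard deviation for six animals.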

[4] = test system: Mus musculus; experiment: Biodistribution of intravenously injected [131I]-labeled compound in bone of BDF1 female mice bearing subcutaneous Lewis lung carcinoma after 8 hours; format: ADME, organism-based, Bone element; details: in vivo, iv; in short: as §2
[5] = test system: Mus musculus; experiment: Biodistribution of intravenously injected [131I]-labeled compound in spleen of BDF1 female mice bearing subcutaneous Lewis lung carcinoma after 1 hours; format: ADME, organism-based; details: in vivo, iv; in short: as §1
[6] = test system: Mus musculus; experiment: Biodistribution of intravenously injected [131I]-labeled compound in spleen of BDF1 female mice bearing subcutaneous Lewis lung carcinoma after 24 hours; format: ADME, organism-based; details: in vivo, iv; in short: as §1
[7] = test system: Mus musculus; experiment: Biodistribution of intravenously injected [131I]-labeled compound in skin of BDF1 female mice bearing subcutaneous Lewis lung carcinoma after 4 hours; format: ADME, organism-based, Zone of skin; details: in vivo, iv; in short: as §1
[8] = test system: Mus musculus; experiment: Biodistribution of intravenously injected [131I]-labeled compound in kidney of BDF1 female mice bearing subcutaneous Lewis lung carcinoma after 8 hours; format: ADME, organism-based; details: in vivo, iv; in short: as §2
[9] = test system: Mus musculus; experiment: Biodistribution of intravenously injected [131I]-labeled compound in spleen of BDF1 female mice bearing subcutaneous Lewis lung carcinoma after 0.25 hours; format: ADME, organism-based; details: in vivo, iv; in short: as §1
[10] = test system: Mus musculus; experiment: Biodistribution of intravenously injected [131I]-labeled compound in lung of BDF1 female mice bearing subcutaneous Lewis lung carcinoma after 0.25 hours; format: ADME, organism-based; details: in vivo, iv; in short: as §2
[11] = species on record: Mus musculus; experiment: Inhibition constant for influx competition with [6-3H]thymidine in mouse erythrocytes; format: functional
In short: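 Freshly harvested mouse erythrocytes were exposed to various concentrations of test nucleoside and [6-3H]thymidine, and zero-trans thymidine influx was measured. Extracellular [6-3H]thymidine was measured over time by liquid scintillation counting of aliquots. The Ki for competition at the nucleoside transporter was derived by previously described methods.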

[12] = test system: Mus musculus; experiment: Biodistribution of intravenously injected [131I]-labeled compound in tumor of BDF1 female mice bearing subcutaneous Lewis lung carcinoma after 0.25 hours; format: ADME, organism-based; details: in vivo, iv; in short: as §1
[13] = species on record: Mus musculus; experiment: Urinary [131I]5-iodouracil observed in BDF1 female mice bearing lewis lung tumor after 0-0.5 hr of injected [131I]-compound; format: functional, tissue-based; details: Urine
[14] = test system: Mus musculus; experiment: Biodistribution of intravenously injected [131I]-labeled compound in gut of BDF1 female mice bearing subcutaneous Lewis lung carcinoma after 8 hours; format: ADME, organism-based; details: in vivo, iv; in short: as §2
[15] = test system: Mus musculus; experiment: Biodistribution of intravenously injected [131I]-labeled compound in gut of BDF1 female mice bearing subcutaneous Lewis lung carcinoma after 0.50 hours; format: ADME, organism-based; details: in vivo, iv, 0.5 h; in short: as §2
[16] = test system: Mus musculus; experiment: Biodistribution of intravenously injected [131I]-labeled compound in bone of BDF1 female mice bearing subcutaneous Lewis lung carcinoma after 0.25 hours; format: ADME, organism-based, Bone element; details: in vivo, iv; in short: as §2
[17] = test system: Mus musculus; experiment: Biodistribution of intravenously injected [131I]-labeled compound in bone of BDF1 female mice bearing subcutaneous Lewis lung carcinoma after 1 hours; format: ADME, organism-based, Bone element; details: in vivo, iv; in short: as §2
[18] = species on record: Mus musculus; experiment: Urinary [131I]- compound observed in BDF1 female mice bearing lewis lung tumor after 6-7 hr of injected [131I]-compound; format: functional, tissue-based; details: Urine
[19] = test system: Mus musculus; experiment: Biodistribution of intravenously injected [131I]-labeled compound in stomach of BDF1 female mice bearing subcutaneous Lewis lung carcinoma after 0.25 hours; format: ADME, organism-based; details: in vivo, iv; in short: as §1
[20] = test system: Mus musculus; experiment: Biodistribution of intravenously injected [131I]-labeled compound in spleen of BDF1 female mice bearing subcutaneous Lewis lung carcinoma after 0.50 hours; format: ADME, organism-based; details: in vivo, iv, 0.5 h; in short: as §1
[21] = test system: Mus musculus; experiment: Biodistribution of intravenously injected [131I]-labeled compound in liver of BDF1 female mice bearing subcutaneous Lewis lung carcinoma after 2 hours; format: ADME, organism-based; details: in vivo, iv; in short: as §2
[22] = test system: Mus musculus; experiment: Biodistribution of intravenously injected [131I]-labeled compound in stomach of BDF1 female mice bearing subcutaneous Lewis lung carcinoma after 0.50 hours; format: ADME, organism-based; details: in vivo, iv, 0.5 h; in short: as §1
[23] = test system: Mus musculus; experiment: Biodistribution of intravenously injected [131I]-labeled compound in tumor of BDF1 female mice bearing subcutaneous Lewis lung carcinoma after 8 hours; format: ADME, organism-based; details: in vivo, iv; in short: as §1
[24] = test system: Mus musculus; experiment: Biodistribution of intravenously injected [131I]-labeled compound in skin of BDF1 female mice bearing subcutaneous Lewis lung carcinoma after 0.50 hours; format: ADME, organism-based, Zone of skin; details: in vivo, iv, 0.5 h; in short: as §1
[25] = species on record: Mus musculus; experiment: Urinary [131I]- compound observed in BDF1 female mice bearing lewis lung tumor after 24 hr of injected [131I]-compound; format: functional, tissue-based; details: Urine
[26] = test system: Mus musculus; experiment: Biodistribution of intravenously injected [131I]-labeled compound in liver of BDF1 female mice bearing subcutaneous Lewis lung carcinoma after 8 hours; format: ADME, organism-based; details: in vivo, iv; in short: as §2
[27] = test system: Mus musculus; experiment: Biodistribution of intravenously injected [82Br]-labeled compound in heart of BDF1 female mice bearing subcutaneous Lewis lung carcinoma after 0.50 hours; format: ADME, organism-based; details: in vivo, iv, 0.5 h
In short: (§3)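 Female BDF1 mice with subcutaneous Lewis lung carcinoma given an iv injection of [82Br]-labelled nucleoside, 47-130 μg carrying 20-60 kBq 82Br. Tissues were excised, weighed wet and γ-counted. Values are percent injected dose per gram of wet tissue, mean ± standard deviation of six animals, with organ-to-tumour ratios derived.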

[28] = test system: Mus musculus; experiment: Biodistribution of intravenously injected [82Br]-labeled compound in tumor of BDF1 female mice bearing subcutaneous Lewis lung carcinoma after 24 hours; format: ADME, organism-based; details: in vivo, iv
[29] = test system: Mus musculus; experiment: Biodistribution of intravenously injected [82Br]-labeled compound in bone of BDF1 female mice bearing subcutaneous Lewis lung carcinoma after 8 hours; format: ADME, organism-based, Bone element; details: in vivo, iv
In short: (§4)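 82Br-labeled nucleoside given intravenously to female BDF1 mice bearing subcutaneous Lewis lung carcinoma, at 47-130 μg carrying 20-60 kBq. Mice sacrificed at each time point. Wet-weighed tissues γ-counted. Values are percent injected dose per gram wet tissue, mean ± SD, n = 6.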

[30] = test system: Mus musculus; experiment: Biodistribution of intravenously injected [82Br]-labeled compound in spleen of BDF1 female mice bearing subcutaneous Lewis lung carcinoma after 0.25 hours; format: ADME, organism-based; details: in vivo, iv; in short: as §3
[31] = test system: Mus musculus; experiment: Biodistribution of intravenously injected [82Br]-labeled compound in muscle of BDF1 female mice bearing subcutaneous Lewis lung carcinoma after 4 hours; format: ADME, organism-based, Muscle tissue; details: in vivo, iv; in short: as §3
[32] = test system: Mus musculus; experiment: Biodistribution of intravenously injected [82Br]-labeled compound in spleen of BDF1 female mice bearing subcutaneous Lewis lung carcinoma after 8 hours; format: ADME, organism-based; details: in vivo, iv
[33] = test system: Mus musculus; experiment: Biodistribution of intravenously injected [82Br]-labeled compound in gut of BDF1 female mice bearing subcutaneous Lewis lung carcinoma after 24 hours; format: ADME, organism-based; details: in vivo, iv; in short: as §3
[34] = test system: Mus musculus; experiment: Biodistribution of intravenously injected [82Br]-labeled compound in bone of BDF1 female mice bearing subcutaneous Lewis lung carcinoma after 2 hours; format: ADME, organism-based, Bone element; details: in vivo, iv; in short: as §4
[35] = test system: Mus musculus; experiment: Biodistribution of intravenously injected [82Br]-labeled compound in lung of BDF1 female mice bearing subcutaneous Lewis lung carcinoma after 0.25 hours; format: ADME, organism-based; details: in vivo, iv; in short: as §3
[36] = test system: Mus musculus; experiment: Biodistribution of intravenously injected [82Br]-labeled compound in blood of BDF1 female mice bearing subcutaneous Lewis lung carcinoma after 4 hours; format: ADME, organism-based; details: in vivo, iv; in short: as §4
[37] = test system: Mus musculus; experiment: Biodistribution of intravenously injected [82Br]-labeled compound in skin of BDF1 female mice bearing subcutaneous Lewis lung carcinoma after 2 hours; format: ADME, organism-based, Zone of skin; details: in vivo, iv; in short: as §3

O=c1[nH]c(=O)n([C@@H]2O[C@H](CO)[C@@H](O)[C@H]2F)cc1I
Injected dose/g [1]: 0.1% | Radioactive constituents [2]: 0% | Injected dose/g [3]: 0.1% | Injected dose/g [4]: 0.7% | Injected dose/g [5]: 2.5% | Injected dose/g [6]: 0.5% | Injected dose/g [7]: 3.5% | Injected dose/g [8]: 4.1% | Injected dose/g [9]: 3.2% | Injected dose/g [10]: 7.9% | Ki [11]: 410 µM | Injected dose/g [12]: 4.9% | Radioactive constituents [13]: 1.8% | Injected dose/g [14]: 1.3% | Injected dose/g [15]: 2.8% | Injected dose/g [16]: 2.4% | Injected dose/g [17]: 1.5% | Radioactive constituents [18]: 60.2% | Injected dose/g [19]: 3.7% | Injected dose/g [20]: 2.9% | Injected dose/g [21]: 2.8% | Injected dose/g [22]: 4.6% | Injected dose/g [23]: 1.9% | Injected dose/g [24]: 3.8% | Radioactive constituents [25]: 37.4% | Injected dose/g [26]: 1.4%

O=c1[nH]c(=O)n([C@H]2O[C@@H](CO)[C@H](O)[C@H]2F)cc1Br
Injected dose/g [27]: 0.76% | Injected dose/g [28]: 0.32% | Injected dose/g [29]: 0.23% | Injected dose/g [30]: 1.06% | Injected dose/g [31]: 0.12% | Ki [11]: 390 µM | Injected dose/g [32]: 0.34% | Injected dose/g [33]: 0.22% | Injected dose/g [34]: 0.26% | Injected dose/g [35]: 1.7% | Injected dose/g [36]: 0.6% | Injected dose/g [37]: 0.39%
